Laboratory results reported in ChEMBL document CHEMBL5712087, “Targeting bromodomain-containing protein 4 (BRD4) inhibits MYC expression in colorectal cancer cells” (Neoplasia, 2019).
Calls of active or inactive are those of the source. The rule behind the calls is not given here.

Assays:
Type in all cases: cell-based
[1] = molecular target: T1, von Hippel-Lindau disease tumor suppressor/Bromodomain-containing protein 4 (Homo sapiens) (UniProt O60885+P40337); test: PROTAC activity at BRD4/VHL E3 ligase in human LS174T cells assessed as BRD4 protein degradation at 100 to 1000 nM for 24 hrs by Western blot analysis; conditions: dose 100-1000 nM
Outline: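 LS174t cells (RPMI 1640, 10% FCS) were exposed to 1 nM–10 µM for 24 h. Lysates in RIPA with inhibitors and 2.5 mmol/l DTT; 15 µg protein was run on 10% SDS-PAGE and transferred to nitrocellulose. BRD4 or MYC primary antibodies were used at 1:1,000 overnight at 4 °C, HRP secondary 1:10,000, and GAPDH/β-actin as loading control. Detection was by chemiluminescence.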

[2] = molecular target: T1, von Hippel-Lindau disease tumor suppressor/Bromodomain-containing protein 4 (Homo sapiens); test: PROTAC activity at BRD4/VHL E3 ligase in human LS174T cells assessed as BRD4 protein degradation at 250 nM pretreated with VHL siRNA by Western blot analysis
[3] = molecular target: T1, von Hippel-Lindau disease tumor suppressor/Bromodomain-containing protein 4 (Homo sapiens); test: PROTAC activity at BRD4/VHL E3 ligase in human LS174T cells assessed as BRD4 mRNA level at 500 to 1000 nM for 24 hrs by RT-qPCR analysis; conditions: dose 500-1000 nM
Outline: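 LS174t cells were treated for 24 h, then total RNA was Trizol-extracted from 10^6 cells and integrity-checked. 0.7 µg RNA was reverse transcribed and SYBR-type qPCR run for 40 cycles (95 °C 15 s, 60 °C 60 s), with melt-curve control. MYC or BRD4 mRNA was normalised to PPIA and ACTB by the ΔΔCq method. Experiments were run at least three times; mean ± SD.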

[4] = molecular target: T1, von Hippel-Lindau disease tumor suppressor/Bromodomain-containing protein 4 (Homo sapiens); test: PROTAC activity at BRD4/VHL E3 ligase in human LS174T dbet1 resistant cells assessed as BRD4 protein degradation at 500 to 1000 nM for 24 hrs by Western blot analysis; conditions: dose 500-1000 nM
Outline: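 Resistant LS174t cells were derived by four months' exposure to rising dBET1 concentrations, with outgrowing cells expanded. Resistant and parental cells were then treated and analysed for BRD4 and MYC protein by western blot (GAPDH/β-actin control) and for MYC mRNA by qPCR normalised to PPIA/ACTB (ΔΔCq).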

[5] = molecular target: T1, von Hippel-Lindau disease tumor suppressor/Bromodomain-containing protein 4 (Homo sapiens); test: PROTAC activity at BRD4/VHL E3 ligase in human Caco-2 cells assessed as decrease in MYC protein expression at 5 to 10 uM for 24 hrs by Western blot analysis; conditions: dose 5-10 µM
Outline: (§1)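 Eight CRC lines exposed 24 h to PROTAC at 5 or 10 µM (stocks 2 mM in DMSO, diluted in PBS or medium). Lysis in RIPA with protease/phosphatase inhibitors and 2.5 mmol/l DTT; 15 µg protein on 10% SDS-PAGE, semi-dry transfer to nitrocellulose. Anti-BRD4 or anti-MYC at 1:1,000 overnight at 4 °C; GAPDH or β-actin loading control; chemiluminescence.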

[6] = molecular target: T1, von Hippel-Lindau disease tumor suppressor/Bromodomain-containing protein 4 (Homo sapiens); test: PROTAC activity at BRD4/VHL E3 ligase in human fibroblast cells assessed as effect on MYC protein expression at 100 to 250 nM for 24 hrs by Western blot analysis; conditions: dose 100-250 nM
Outline: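 Normal human dermal fibroblasts in 10% FCS medium were treated with 100 or 250 nM PROTAC. BRD4 and MYC protein were assessed by western blot (15 µg RIPA lysate, 10% SDS-PAGE, primary 1:1,000 overnight at 4 °C), with GAPDH/β-actin as loading control.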

[7] = molecular target: T1, von Hippel-Lindau disease tumor suppressor/Bromodomain-containing protein 4 (Homo sapiens); test: PROTAC activity at BRD4/VHL E3 ligase in human LS174T cells assessed as BRD4 protein degradation at 100 to 500 nM pretreated with proteasome inhibitor MG132 for 4 hrs by Western blot analysis; conditions: dose 100-500 nM
Outline: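 LS174t cells were pre-incubated for 4 h with the proteasome inhibitor MG132 (10 mM DMSO stock) before PROTAC addition. BRD4 was then immunoblotted from RIPA lysates (15 µg, 10% SDS-PAGE, nitrocellulose, primary 1:1,000 overnight at 4 °C), with GAPDH/β-actin as loading control.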

[8] = molecular target: T1, von Hippel-Lindau disease tumor suppressor/Bromodomain-containing protein 4 (Homo sapiens); test: PROTAC activity at BRD4/VHL E3 ligase in human HCT116 p53+/+ cells assessed as decrease in MYC protein expression at 5 to 10 uM for 24 hrs by Western blot analysis; conditions: HCT-116, dose 5-10 µM; outline: as §1
[9] = molecular target: T1, von Hippel-Lindau disease tumor suppressor/Bromodomain-containing protein 4 (Homo sapiens); test: PROTAC activity at BRD4/VHL E3 ligase in human HT-29 cells assessed as decrease in MYC protein expression at 5 to 10 uM for 24 hrs by Western blot analysis; conditions: dose 5-10 µM; outline: as §1
[10] = molecular target: T1, von Hippel-Lindau disease tumor suppressor/Bromodomain-containing protein 4 (Homo sapiens); test: PROTAC activity at BRD4/VHL E3 ligase in human LS174T cells assessed as BRD4 protein degradation at 250 nM for 2 hrs by Western blot analysis
Outline: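 LS174t cells were exposed to PROTAC for 2 h. For washout, the PROTAC was removed by changing the culture medium and cells were harvested 22 h later. BRD4 was assessed by western blot (15 µg lysate, 10% SDS-PAGE, chemiluminescence), normalised against GAPDH/β-actin.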

[11] = molecular target: T1, von Hippel-Lindau disease tumor suppressor/Bromodomain-containing protein 4 (Homo sapiens); test: PROTAC activity at BRD4/VHL E3 ligase in human HCT116 p53+/+ cells assessed as decrease in BRD4 protein degradation at 5 to 10 uM for 24 hrs by Western blot analysis; conditions: HCT-116, dose 5-10 µM; outline: as §1
[12] = molecular target: T2, Protein cereblon/Bromodomain-containing protein 4 (Homo sapiens) (UniProt O60885+Q96SW2); test: PROTAC activity at BRD4/Cereblon in human LS174T-dbet1 resistant cells assessed as BRD4 protein degradation at 500 to 1000 nM for 24 hrs by Western blot analysis; conditions: dose 500-1000 nM
[13] = molecular target: T2, Protein cereblon/Bromodomain-containing protein 4 (Homo sapiens); test: PROTAC activity at BRD4/Cereblon in human LS174T cells assessed as BRD4 protein degradation at 100 to 1000 nM for 24 hrs by Western blot analysis; conditions: dose 100-1000 nM
Outline: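 Cells treated 24 h across 1 nM–10 µM range (fibroblasts at 500/1000 nM). Immunoblot: RIPA lysate with 2.5 mmol/l DTT, 15 µg per lane on 10% SDS-PAGE, nitrocellulose, 5% milk block 1 h. BRD4 or MYC primary 1:1,000 overnight at 4 °C, HRP secondary 1:10,000 for 60 min; GAPDH/β-actin loading control; ECL detection.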

[14] = molecular target: T2, Protein cereblon/Bromodomain-containing protein 4 (Homo sapiens); test: PROTAC activity at BRD4/Cereblon in human Caco-2 cells assessed as decrease in MYC protein expression at 5 to 10 uM for 24 hrs by Western blot analysis; conditions: dose 5-10 µM; outline: as §1
[15] = molecular target: T2, Protein cereblon/Bromodomain-containing protein 4 (Homo sapiens); test: PROTAC activity at BRD4/Cereblon in human LS174T cells assessed as BRD4 protein degradation at 500 nM for 2 hrs by Western blot analysis
Outline: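 LS174t cells exposed 2 h to PROTAC; for washout, medium replaced and cells collected 22 h later. BRD4 by immunoblot (15 µg lysate, 10% SDS-PAGE, anti-BRD4 1:1,000 overnight at 4 °C, GAPDH/β-actin control).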

[16] = molecular target: T2, Protein cereblon/Bromodomain-containing protein 4 (Homo sapiens); test: PROTAC activity at BRD4/Cereblon in human DLD-1 cells assessed as decrease in BRD4 protein degradation at 5 to 10 uM for 24 hrs by Western blot analysis; conditions: dose 5-10 µM; outline: as §1
[17] = molecular target: T2, Protein cereblon/Bromodomain-containing protein 4 (Homo sapiens); test: PROTAC activity at BRD4/Cereblon in human LS174T cells assessed as decrease in MYC protein expression at 5 to 10 uM for 24 hrs by Western blot analysis; conditions: dose 5-10 µM; outline: as §1

T2 sequence (Q96SW2 whole entry, looked up, other chains not shown): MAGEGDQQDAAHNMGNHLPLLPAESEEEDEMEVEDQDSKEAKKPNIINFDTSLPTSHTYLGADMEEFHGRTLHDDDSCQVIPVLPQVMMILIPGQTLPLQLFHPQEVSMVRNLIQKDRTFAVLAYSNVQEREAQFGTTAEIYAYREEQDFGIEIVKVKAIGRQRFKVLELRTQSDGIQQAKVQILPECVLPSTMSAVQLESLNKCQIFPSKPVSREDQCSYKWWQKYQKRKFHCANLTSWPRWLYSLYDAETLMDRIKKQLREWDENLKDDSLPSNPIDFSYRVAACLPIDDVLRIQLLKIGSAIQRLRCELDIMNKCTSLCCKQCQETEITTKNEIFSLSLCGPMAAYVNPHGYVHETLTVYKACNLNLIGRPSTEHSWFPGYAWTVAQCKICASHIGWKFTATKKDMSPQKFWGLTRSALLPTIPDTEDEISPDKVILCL
T1 sequence (P40337 whole entry, looked up, other chains not shown): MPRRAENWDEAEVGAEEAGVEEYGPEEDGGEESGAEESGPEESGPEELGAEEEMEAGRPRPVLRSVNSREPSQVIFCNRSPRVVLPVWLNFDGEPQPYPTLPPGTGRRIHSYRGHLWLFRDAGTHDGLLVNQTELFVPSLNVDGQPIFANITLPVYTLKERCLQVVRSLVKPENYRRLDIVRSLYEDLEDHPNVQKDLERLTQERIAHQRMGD

Structure (SMILES) | Activity [1] | Activity [2] | Activity [3] | Activity [4] | Activity [5] | Activity [6] | Activity [7] | Activity [8] | Activity [9] | Activity [10] | Activity [11] | Activity [12] | Activity [13] | Activity [14] | Activity [15] | Activity [16] | Activity [17]
Cc1ncsc1-c1ccc(CNC(=O)[C@@H]2C[C@@H](O)CN2C(=O)[C@@H](NC(=O)COCCOCCOCCNC(=O)C[C@@H]2N=C(c3ccc(Cl)cc3)c3c(sc(C)c3C)-n3c(C)nnc32)C(C)(C)C)cc1 | Dose-Dependent Effect | inactive | inactive | Active | Active | inactive | inactive | Active | Active | Active | Active | – | – | – | – | – | –
Cc1sc2c(c1C)C(c1ccc(Cl)cc1)=N[C@@H](CC(=O)NCCCCNC(=O)COc1cccc3c1C(=O)N(C1CCC(=O)NC1=O)C3=O)c1nnc(C)n1-2 (some centres not stated) | – | – | – | – | – | – | – | – | – | – | – | inactive | Dose-Dependent Effect | Active | Active | Active | Active
